Source: paper PMC4272346 (Biochemistry, 2013)

Key:
[1] = target: NS3h_E291Q; assay: FP-based DNA binding assay, displacement from mutant; parameters: species or system hepatitis C virus; conditions: Cy5-dT15 displacement at EC85 of protein
Summary of the method: (§1)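 Fluorescence polarization displacement using C-terminally His-tagged NS3h helicase domain mutants and wildtype. Each protein was at its EC85 from titration, with the test compound added in DMSO. Excitation 635 nm, emission 667 nm. IC50 came from dose-response fits, and Ki from Cheng-Prusoff using protein EC50 and concentration, assuming competition with DNA.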

[2] = target: NS3h_D290N; assay: as above; parameters: species or system hepatitis C virus; conditions: Cy5-dT15 displacement at EC85 of protein
Summary of the method: as §1

[3] = target: NS3h-dT20 complex (Hepatitis C virus genotype 1b, UniProt Q9WMX2); assay: DSC of pre-assembled NS3h-dT20 complex; assay type: binding
Summary of the method: (§2)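 Where present, dT20 was at 10 μM, and the test compound was at 10 μM–5 mM. Samples were heated 20–100 °C at 1 °C/min, with a repeat scan of the same sample as baseline. Fitting used a scaled two-state model. For the NS3h-dT20 samples, Tm versus compound concentration was fitted to a dose-response equation.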

[4] = target: NS3h R467E; assay: FP-based DNA binding assay, displacement from mutant; parameters: species or system hepatitis C virus; conditions: Cy5-dT15 displacement at EC85 of protein
Summary of the method: as §1

[5] = target: T1, NS3h (Hepatitis C virus genotype 1b, UniProt Q9WMX2); assay: Differential scanning calorimetry; assay type: binding; conditions: 10 μM NS3h, 300 μM ATA
Summary of the method: as §2

[6] = target: T1, NS3h; assay: Electrophoretic mobility shift assay of NS3h-Cy5-dT15 complex; assay type: binding
[7] = target: NS3h_E493Q; assay: FP-based DNA binding assay, displacement from mutant; parameters: species or system hepatitis C virus; conditions: Cy5-dT15 displacement at EC85 of protein
Summary of the method: as §1

[8] = target: full-length NS3 (Hepatitis C virus genotype 1b, UniProt Q9WMX2); assay: Studies repeated with full-length NS3 with and without NS4A; conditions: presence and absence of NS4A
[9] = system: NS3h (wildtype); conditions: read-out: IC50, polarization shift of a Cy5 labeled oligonucleotide; NS3h bound to Cy5-labeled DNA oligonucleotide; ref 11 (Mukherjee et al.); cited from earlier work
[10] = target: T1, NS3h; assay: ATPase assay 2: NS3h-catalyzed ATP hydrolysis in the absence of nucleic acids; assay type: biochemical
[11] = target: T1, NS3h; assay: Isothermal titration calorimetry; assay type: binding
Summary of the method: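 NS3h was dialysed overnight into 25 mM MOPS pH 7.0, 1.25 mM MgCl2, 0.01% Tween 20, quantified by A280 (ε 52,360 M−1cm−1) and used at 20 μM. The test compound was 250 μM in dialysis buffer, given as 16 injections of 3 μl at 300 s intervals at 5 °C, with the first injection excluded. Baseline was zeroed on the mean of the last three injections, then fitted to an independent sites model. Three titrations were run.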

[12] = target: T1, NS3h; assay: ATPase assay 1: DNA; assay type: biochemical
[13] = target: NS3h_H369K; assay: FP-based DNA binding assay, displacement from mutant; parameters: species or system hepatitis C virus; conditions: Cy5-dT15 displacement at EC85 of protein
Summary of the method: as §1

[14] = target: T2, NS3h (wildtype) (Hepatitis C virus (genotype 1b, con1; …, UniProt Q9WMX2 1192-1657); assay: ITC
[15] = target: T2, NS3h (wildtype); assay: EMSA

## O=C(O)C1=CC(=C(c2ccc(O)c(C(=O)O)c2)c2ccc(O)c(C(=O)O)c2)C=CC1=O [ATA, aurintricarboxylic acid]
[1]
  Relative Ki (Cheng-Prusoff) compared with wildtype NS3h: notably lower
[2]
  Relative Ki (Cheng-Prusoff) compared with wildtype NS3h: notably lower
[3]
  EC50: ~500000 nM
[3]; NS3h and dT20 10 μM each, dose response fit
  Maximum decrease of Tm of NS3h-dT20 complex: 11 ± 3 °C
[4]
  Relative Ki (Cheng-Prusoff) compared with wildtype NS3h: higher
[5]
  Change in enthalpy of unfolding (ΔΔH): -52.1 kcal/mol
  Increase of unfolding temperature of NS3h: 8 °C
[6]
  IC50: 4000 nM
[7]
  Relative Ki (Cheng-Prusoff) compared with wildtype NS3h: higher
[8]
  Sensitivity of full-length NS3 compared with NS3h: not noted any differences in the sensitivity
[9]
  IC50: 1400 nM
[10]
  Ki: 450 ± 150 nM
[11]
  Kd: 1300 ± 200 nM
[11]; 20 μM NS3h titrated with 250 μM ATA, 5 °C
  ATA monomers binding per NS3h (stoichiometry): 1.5
[11]; ITC, 5 °C
  ΔH of binding: -3.2 ± 0.14 kcal/mol
[11]; at 5 °C
  ΔS of binding: 63 J/mol K
  −TΔS of binding: -4.18 kcal/mol
[11]; at 5 °C, from Kd
  ΔG of binding: -7.39 ± 0.072 kcal/mol
[12]
  Ki: 1400 ± 200 nM
[13]
  Relative Ki (Cheng-Prusoff) compared with wildtype NS3h: similar

## TTTTTTTTTTTTTTTTTTTT (ssDNA) [dT20]
[14]
  binding result: binds

## TTTTTTTTTTTTTTT (ssDNA) [Cy5-dT15]
[15]
  binding result: binds
